Source: PubChem
The list is not random: actives were taken first. Their share in the collection is about 3.5%.
MrgX1 agonist: agonists of human MrgX1 receptor, primary screen, HEK293 cells, Fluo-4 calcium flux. Mas-related G-protein coupled receptor member X1 (Homo sapiens), Q96LB2. Fluo-4 calcium fluorescence, agonist mode; hits give high values. B-score at 10 µM. hit rate 0.44% among 310,000;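 active means calcium response B-score plate-corrected fluorescence ratio at least 3 library SD, with starting fluorescence B-score inside 5 SD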
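Material – MrgX1-expressing HEK293 cells · Input – 15,000 cells seeded per well · Dosing – compound as first of three additions · Times – overnight seeding, then 1 h dark dye loading · Measured by – kinetic Fluo-4 NW fluorescence of intracellular calcium · Read-out – B-scored fluorescence response ratio · Benchmarks – positive and negative control wells on each plate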
MrgX1 allo act: positive allosteric modulators of MrgX1, primary screen, HEK293 cells, Fluo-4 calcium flux; Mas-related G-protein coupled receptor member X1 (Homo sapiens), Q96LB2; FDSS; hits give high values; B-score at 10 µM; hit rate 0.63% among 310,000;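 active means plate-corrected calcium response at least 3 library SD above typical, normal starting fluorescence, not activating the receptor alone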;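 further: compound read alongside a low EC10 to EC30 dose of BAM8-22 agonist; peak minus trough fluorescence over baseline measured at the second addition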
RGS4 block: RGS4 inhibitors, primary screen, cell-based, HEK293 M3R inducible RGS4, calcium flux; Fluo-4 calcium flux; hits give high values; triggered by carbachol at its EC20; hit rate 0.45% among 310,000; B-score at 10 µM; AID 463165, 2010; Regulator of G-protein signaling 4 (Homo sapiens), P49798;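 active means B-score, a plate-corrected calcium signal, over three deviations above library mean, with baseline fluorescence within five deviations of library mean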;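 further: RGS4 expression induced by doxycycline in cells with stable M3 receptor; B-score is computed from the integrated fluorescence ratio over baseline after carbachol; higher B-score means a larger calcium signal and so more RGS4 inhibition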
Target sequence (P49798 whole entry, looked up): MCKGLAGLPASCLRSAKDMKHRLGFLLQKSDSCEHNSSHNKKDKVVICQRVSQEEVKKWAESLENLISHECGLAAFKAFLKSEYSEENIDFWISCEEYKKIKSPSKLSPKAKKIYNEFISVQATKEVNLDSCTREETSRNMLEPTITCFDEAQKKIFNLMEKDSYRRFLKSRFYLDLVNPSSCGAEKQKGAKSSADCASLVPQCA
MrgX1 antag: antagonists of human MrgX1 receptor, primary screen, HEK293 cells, Fluo-4 calcium flux | Mas-related G-protein coupled receptor member X1 (Homo sapiens), Q96LB2 | BAM8-22 antagonism; hits give low values | hit rate 1.3% among 310,000 | B-score at 10 µM;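 active means calcium-response B-score plate-corrected more than 3 library SD below zero, starting fluorescence within 5 deviations, no agonist response on first addition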;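 further: peak minus trough fluorescence over baseline after final BAM8-22 challenge near maximal dose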
RGS4 act: RGS4 potentiators or activators, primary screen, cell-based, HEK293 M3R inducible RGS4, calcium flux; carbachol calcium flux Fluo4; hits give low values; B-score at 10 µM; hit rate 0.92% among 310,000; AID 463111, 2010;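 active means B-score of the integrated calcium signal more than 4 SD below the library mean, with starting fluorescence not abnormally high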;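 further: negative B-score means reduced calcium response which marks RGS4 activation or potentiation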
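Reagent: ECmax carbachol challenge; Test system: M3R-expressing HEK293 line, RGS4 induced by doxycycline; Schedule: overnight RGS4 induction, 30 min dye load 37 °C, 20 min compound RT; Detection: calcium dye Fluo4 fluorescence; Read-out: Agonist-evoked peak-minus-minimum fluorescence over baseline, integrated ratio, B score.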
Starred values were filed as active, the others as inactive; i = inactive; nt = no result shown.

SMILES	MrgX1 agonist	MrgX1 allo act	RGS4 block	MrgX1 antag	RGS4 act
CN(C)CC/C=C1/c2ccc(F)cc2Sc2ccc(Cl)cc21	i	i	i	i	-7.8*
CCc1ccc(C2C(C#N)=C(N)SC(N)=C2C#N)cc1	i	i	i	-5.3*	i
COc1ccc(-n2c3c(cc(C(=O)N4CCC(C)CC4)c2=O)C(=O)CC(C)(C)C3)cc1	i	i	i	i	i
COc1ccc(-n2c(C)cc(/C=C(\C#N)C(=O)NCc3ccco3)c2C)cc1	i	i	i	-4.9*	i
CC(/C=C1\SC(=Nc2cccnc2)NC1=O)=C\c1ccccc1	i	i	i	i	i
Cn1ncc2c(N3CCN(c4ccccc4F)CC3)ncnc21	i	i	i	i	i
N/C(=N\OC(=O)c1ccc(=O)n(Cc2ccccc2)c1)c1ccccn1	i	i	i	-5.1*	i
CC(=O)N(C)c1ccc(NC(=O)Nc2ccc(C)cc2)cc1	i	i	i	i	i
COc1cccc2c1OCC(C(=O)OCc1cccnc1)=C2	29*	i	i	i	i
COc1ccc2c(c1)C(=O)N(c1ccc(C)cc1)C(=O)C2	i	i	i	-4.8*	i
COc1cc(CN2CCNC(=O)C2CC(=O)NCCCC2CCCC2)cc(OC)c1 (stereo not given)	i	i	i	i	i
O=C1/C(=C\c2ccc(O)cc2)SC(=S)N1/N=C/c1ccc(O)cc1	39*	i	i	i	i
CC(C(=O)NN)c1ccc([N+](=O)[O-])cc1 (stereo not given)	i	9.2*	i	i	i
CSc1ccc(CN2CCC(CO)(CCOc3ccccc3)CC2)cc1	i	i	i	i	-7*
Cc1ccc(O)c(C2=NNC(c3ccc(Cl)cc3)C2)c1 (stereo not given)	i	i	i	i	i
CN1CCN(C(=O)c2ccc(-n3cccn3)nc2)CC1	i	i	i	i	i
CCCCCOC(=O)c1ccc(OC(=O)c2cncc(Br)c2)cc1	i	i	i	i	i
CCCc1cc(C(=O)OCC(=O)N(CCC)c2c(N)n(Cc3ccccc3)c(=O)[nH]c2=O)sc1C	i	i	i	i	i
CCOc1ccccc1NC(=O)CSc1ccc(-c2ccco2)nn1	i	i	i	i	i
O=[N+]([O-])c1ccc(NC(=S)NCCc2ccc(Cl)cc2)cc1	i	i	i	-6*	i
N#Cc1c(N(CCO)CCO)nc(N)c2c(N)nc3c(c12)CC(=O)N3Cc1cccs1	i	i	i	-4.5*	i
COc1ccc2nc(Nc3nc(CSc4nc5ccccc5[nH]4)cc(=O)[nH]3)nc(C)c2c1	i	i	i	i	i
Cc1cc(=O)[nH]c(-c2ccccc2OC(F)(F)F)n1	i	i	i	i	i
O=C(CN1C(=O)NC2(CCCC2)C1=O)NCCC1=CCCCC1	i	i	i	i	-7.3*
CC1CCN(CC(=O)Nc2ccccc2Sc2ccccc2)CC1	i	i	i	i	-7.4*
Cc1ccccc1NC(=O)/C(=C/c1ccccc1)c1ccccc1	i	8.1*	i	i	i
Cn1c(SCC(=O)N=Nc2c(O)[nH]c3ccccc23)nc2ccccc21	i	i	i	i	i
CN(C)C(=O)CN1C(=O)NC2(CCc3ccccc32)C1=O (stereo not given)	i	i	i	i	i
Cc1onc(-c2c(Cl)cccc2Cl)c1C(N)=S	i	i	i	i	i
Cc1sc2ncnc(NCC(c3ccccc3)N(C)C)c2c1C (stereo not given)	i	i	i	i	-7.5*
